The results in this text go back to ChEMBL document CHEMBL1136850, “Neuroprotective activity and evaluation of Hsp90 inhibitors in an immortalized neuronal cell line” (Bioorg Med Chem, 2009).

pEC50: −log10 of the molar value. Active and inactive are the calls of the source. No cut-off for these calls is given here.

The test system of data set [1] is SH-SY5Y. Description: Toxicity in retinoic acid-differentiated human SH-SY5Y cells assessed as effect on cell morphology at 10 uM after 24 hrs by trypan blue exclusion method. Type of data set: cell-based. The gist of the method:
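Retinoic acid-differentiated SH-SY5Y cells (10 μM RA, 7 days) were exposed to 10 μM drug or DMSO without Aβ for 24 h. Neurite morphology was examined by phase-contrast microscopy. Viability was counted by 0.04% trypan blue exclusion.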

The test system of data set [2] is SH-SY5Y. Description: Toxicity in human SH-SY5Y cells at 10 uM by trypan blue exclusion method. Type of data set: cell-based.
Data set [3] deals with SH-SY5Y. Description: Neuroprotection against beta-amyloid peptide 1-42-induced toxicity in retinoic acid-differentiated human SH-SY5Y cells assessed as lactate dehydrogenase release at 1 uM. Type of data set: functional. The gist of the method: (§1)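 SH-SY5Y cells were differentiated for 7 days with 10 μM retinoic acid until they stopped proliferating and grew neurites. Drug was added 2 h before 10 μM Aβ in serum-free DMEM for 48 h. Released LDH was measured by NADH oxidation (pyruvate 1 mM, NADH 0.2 mM, pH 7.4; […] over 5 min at 25°C). Protection is expressed against Aβ alone, taken as 100% death.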

Data set [4] relates to SH-SY5Y. As to the kind of experiment: Neuroprotection against beta-amyloid peptide 1-42-induced toxicity in human SH-SY5Y cells assessed as lactate dehydrogenase release. Format: functional, cell-based. The gist of the method:
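Proliferating SH-SY5Y cells were grown in DMEM with 10% FBS at 37°C in 5% CO2, then seeded into 96-well plates. Drug or DMSO was given 2 h before 10 μM Aβ in serum-free DMEM for 48 h. LDH released into the cleared medium was read kinetically as NADH oxidation (50 mM phosphate pH 7.4, 1 mM pyruvate, 0.2 mM NADH; […], 5 min, 25°C). Aβ alone was set as 100% cell death. Mean ± S.E.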

Data set [5] concerns SH-SY5Y. As to the kind of experiment: Neuroprotection against beta-amyloid peptide 1-42-induced toxicity in retinoic acid-differentiated human SH-SY5Y cells assessed as lactate dehydrogenase release. Type of data set: functional, cell-based. The gist of the method:
as §1

In data set [6] the test system is SH-SY5Y. Description: Neuroprotection against beta-amyloid peptide 1-42-induced toxicity in retinoic acid-differentiated human SH-SY5Y cells assessed as lactate dehydrogenase release at 10 nM. Type of data set: functional, cell-based. A digest of the protocol: as §1

As a reminder, the pEC50 is the EC50 on a negative log10 scale, so that one unit is a factor of ten. As for `CO[C@@H]1[C@@H](O)[C@@H](O)[C@H](Oc2ccc3cc(NC(C)=O)c(=O)oc3c2C)OC1(C)C`, the results for the Activity result in the data set on SH-SY5Y [1] and with SH-SY5Y [3] were “Non-toxic” and 70%, respectively. For the same compound, the AC50 entry in the data set with SH-SY5Y [2] was “Non-toxic”. Also, the negative logarithm of the EC50 (pEC50) with SH-SY5Y [4] was 8.83.

With `CO[C@@H]1[C@@H](O)[C@@H](O)[C@H](Oc2ccc3cc(NC(=O)CCCCCCC(=O)Nc4cc5ccc(O[C@@H]6OC(C)(C)[C@H](OC)[C@@H](O)[C@H]6O)c(C)c5oc4=O)c(=O)oc3c2C)OC1(C)C`, the Activity entry in the data set on SH-SY5Y [1] is given as “Non-toxic”. Moreover, in the data set on SH-SY5Y [2], the AC50 result was “Non-toxic”. For the same compound, the pEC50 in the data set with SH-SY5Y [4] was 8.35.

As to `CO[C@@H]1[C@@H](O)[C@@H](O)[C@H](Oc2ccc3cc(NC(C)=O)c(=O)oc3c2)OC1(C)C`, in the data set with SH-SY5Y [1], the Activity entry is recorded as “Non-toxic”. Moreover, the pEC50 with SH-SY5Y [4] was 8.31.

Regarding `O=C(O)/C=C/c1nn(Cc2ccc(Cl)cc2Cl)c2cc(C(F)(F)F)ccc12`, the outcome with SH-SY5Y [5] was inactive.

In the case of `CC1=C(O)C(=O)C=C2C1=CC=C1[C@@]2(C)CC[C@@]2(C)[C@@H]3C[C@](C)(C(=O)O)CC[C@]3(C)CC[C@]12C` [CELASTROL], the pEC50 with SH-SY5Y [4] was 7.42.

Turning to `O=C(O[C@@H]1Cc2c(O)cc(O)cc2O[C@@H]1c1cc(O)c(O)c(O)c1)c1cc(O)c(O)c(O)c1` [EPIGALOCATECHIN GALLATE], the pEC50 with SH-SY5Y [4] was 7.40.

Take `CC(=O)O[C@@H]1C[C@H]2C(C)(C)C(=O)C=C[C@]2(C)[C@H]2CC[C@@]3(C)[C@H](c4ccoc4)OC(=O)[C@H]4O[C@]43[C@@]21C` [GEDUNIN]: the pEC50 with SH-SY5Y [4] was 7.41.

For the compound `COC1=C2C[C@@H](C)C[C@H](OC)[C@H](O)[C@@H](C)/C=C(\C)[C@H](OC(N)=O)[C@@H](OC)/C=C\C=C(/C)C(=O)NC(=CC1=O)C2=O` [GELDANAMYCIN], the Activity result with SH-SY5Y [1] is recorded as “Toxic”. In addition, the outcome in the data set on SH-SY5Y [6] was Active. In the data set with SH-SY5Y [5], the outcome was inactive. In the data set on SH-SY5Y [4], the negative logarithm of the EC50 (pEC50) is 7.37.

Turning to `CO[C@@H]1[C@@H](OC(N)=O)[C@@H](O)[C@H](Oc2ccc3c(O)c(NC(=O)c4ccc(O)c(CC=C(C)C)c4)c(=O)oc3c2C)OC1(C)C` [NOVOBIOCIN], the Activity entry in the data set on SH-SY5Y [1] is reported as “Toxic”. For the same compound, the result in the data set on SH-SY5Y [6] and in the data set with SH-SY5Y [5] was Active. Besides, in the data set with SH-SY5Y [4], the pEC50 is 7.32.
